ChEMBL document CHEMBL1949592, “Synthesis and antiviral activity of 2'-deoxy-2'-fluoro-2'-C-methyl-7-deazapurine nucleosides, their phosphoramidate prodrugs and 5'-triphosphates” (Bioorg Med Chem Lett, 2011)

What was measured:
Huh-7 [1] = experiment: Metabolic stability in human HuH7 cells assessed as 5'-monophosphate level at 50 uM after 4 hrs by LC-MS/MS analysis; format: ADME, cell-based; details: huh-7, 4 h
How it was run: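 Huh-7 cells were exposed to the parent nucleoside or its phosphoramidate prodrug, each separately at 50 μM, at 37 °C for 4 h, then washed with phosphate-buffered saline before intracellular analysis.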

[2] = system: Human immunodeficiency virus 1; experiment: Antiviral activity against HIV1 LAV1 infected in PHA-stimulated human PBMC assessed as reduction in RT activity after 6 days by micromethod-based beta scintillation counting; format: functional, organism-based; details: Human immunodeficiency virus 1, LAV1, 144 h
Huh-7 [3] = experiment: Cytotoxicity against human HuH7 cells assessed as reduction of 50% rRNA level after 96 hrs; format: cell-based; details: huh-7, 96 h
How it was run: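 Huh-7 cells carrying the HCV replicon were exposed to compound for 96 h. Toxicity was read as a fall in cellular rRNA.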

Vero = experiment: Cytotoxicity against african green monkey Vero cells after 3 days by hemocytometer analysis; format: cell-based; details: Chlorocebus sabaeus, 72 h
CCRF-CEM = experiment: Cytotoxicity against human CEM cells after 6 days by trypan blue exclusion method; format: cell-based; details: 144 h
PBMC = experiment: Cytotoxicity against human PBMC after 6 days by trypan blue exclusion method; format: cell-based; details: 144 h
Hepatitis C virus = experiment: Antiviral activity against Hepatitis C virus infected in human HuH7 cells assessed as decrease in viral RNA level after 96 hrs by RT-PCR; format: functional, organism-based, Hepacivirus hominis; details: Huh-7, 96 h
Hepacivirus hominis = experiment: Fold resistance, ratio of HCV NS5B Cdelta 21 RNA dependent RNA polymerase S282T mutant to IC50 for IC50 for HCV wild type NS5B Cdelta 21 RNA dependent RNA polymerase
[4] = target: RNA-directed RNA polymerase (Hepacivirus hominis, UniProt O39930, S282T); experiment: Inhibition of Hepatitis C virus NS5B Cdelta 21 RNA dependent RNA polymerase S282T mutant expressed in Escherichia coli BL21(DE3)
Sequence of RNA-directed RNA polymerase (O39930 entry or part of it S282T): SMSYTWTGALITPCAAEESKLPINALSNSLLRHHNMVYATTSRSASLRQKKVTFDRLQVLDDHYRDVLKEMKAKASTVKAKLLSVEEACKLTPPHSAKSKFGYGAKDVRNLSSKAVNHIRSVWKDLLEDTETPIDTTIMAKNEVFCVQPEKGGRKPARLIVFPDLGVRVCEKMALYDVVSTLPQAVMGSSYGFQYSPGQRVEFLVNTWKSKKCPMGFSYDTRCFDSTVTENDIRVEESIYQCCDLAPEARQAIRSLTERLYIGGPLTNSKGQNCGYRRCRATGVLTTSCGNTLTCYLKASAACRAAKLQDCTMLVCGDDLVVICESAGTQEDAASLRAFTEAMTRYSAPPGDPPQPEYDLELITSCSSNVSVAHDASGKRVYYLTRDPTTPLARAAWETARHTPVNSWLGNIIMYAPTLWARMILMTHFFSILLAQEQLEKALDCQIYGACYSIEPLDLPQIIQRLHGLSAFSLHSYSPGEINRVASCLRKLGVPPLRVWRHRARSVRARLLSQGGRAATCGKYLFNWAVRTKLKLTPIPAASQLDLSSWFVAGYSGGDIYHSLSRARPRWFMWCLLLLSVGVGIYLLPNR

Huh-7 [5] = experiment: Metabolic stability in human HuH7 cells assessed as diphosphate level at 50 uM after 4 hrs by LC-MS/MS analysis; format: ADME, cell-based; details: huh-7, 4 h
How it was run: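 For the cellular pharmacology study, Huh-7 cells were incubated separately with the nucleoside or its phosphoramidate prodrug at 50 μM for 4 h at 37 °C, then washed with phosphate-buffered saline before analysis of intracellular metabolites.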

[6] = Inhibition of Hepatitis C virus wild-type NS5B Cdelta 21 RNA dependent RNA polymerase expressed in Escherichia coli BL21(DE3); design: species or system Hepacivirus hominis

| Structure (SMILES) | Stability (Huh-7 [1]) | EC50 [2] [µM] | EC90 [2] [µM] | CC50 (Huh-7 [3]) [µM] | IC50 (Vero) [µM] | IC50 (CCRF-CEM) [µM] | IC50 (PBMC) [µM] | EC50 (Hepatitis C virus) [µM] | EC90 (Hepatitis C virus) [µM] | Ratio IC50 (Hepacivirus hominis) | IC50 [4] [µM] | Stability (Huh-7 [5]) | IC50 [6] [µM] |
| --- | --- | --- | --- | --- | --- | --- | --- | --- | --- | --- | --- | --- | --- |
| CCOC(=O)[C@H](C)NP(=O)(OC[C@H]1O[C@@H](n2ccc3c(N)nc(N)nc32)[C@](C)(F)[C@@H]1O)Oc1ccccc1 (stereo partly drawn) | Unstable | 88 | > 100 | > 10 | > 100 | > 100 | > 100 | > 10 | > 10 |  |  |  |  |
| COP(=O)(OC)OP(=O)(OC)OP(=O)(OC)OC[C@H]1O[C@@H](n2ccc3c(N)ncnc32)[C@](C)(F)[C@@H]1O (stereo partly drawn) |  |  |  |  |  |  |  |  |  | 1 | 15 |  |  |
| C[C@@]1(F)[C@H](O)[C@@H](CO)O[C@H]1n1ccc2c(N)nc(N)nc21 | Stable | > 100 |  | > 10 | > 100 | > 100 | > 100 | > 10 | > 10 |  |  | Stable |  |
| COP(=O)(OC)OP(=O)(OC)OP(=O)(OC)OC[C@H]1O[C@@H](n2cc(F)c3c(N)ncnc32)[C@](C)(F)[C@@H]1O (stereo partly drawn) |  |  |  |  |  |  |  |  |  | 1.5 | 6 |  | 4 |
